# Reference: ChEMBL document CHEMBL5038594, “Structural Fine-Tuning of Desmuramylpeptide NOD2 Agonists Defines Their In Vivo Adjuvant Activity” (J Med Chem, 2021)
# Active and inactive are the calls of the source. The rule behind the calls is not given here.
# Tests used:
# PBMC [1] = test: Immunostimulatory activity in human PBMC cells assessed as increase in IL-6 production at 2 uM incubated for 18 hrs by flow cytometry analysis; type: functional, cell-based
# Outline: (§1)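 Human PBMCs from healthy donors, 1 × 10^6 cells/mL in RPMI 1640 with 10% FBS, treated with 2 μM compound or 0.1% DMSO, without or with LPS 10 ng/mL, for 18 h at 37 °C. Supernatant cytokines quantified by cytometric bead array (human inflammatory panel) on a flow cytometer against recombinant standards. Four independent donors. Repeated-measures one-way ANOVA with Dunnett.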
# PBMC [2] = test: Immunostimulatory activity in human PBMC cells assessed as increase in LPS-induced IL-1beta production at 2 uM incubated for 18 hrs by flow cytometry analysis; type: functional, cell-based; outline: as §1
# K562 = test: Cytotoxicity against human K562 cells cocultured with human PBMC cells assessed as inhibition of cell proliferation at 10 uM incubated with PBMC cells for 18 hrs followed by co-incubation with K562 cells for 4 hrs by SYTOX blue staining based flow cytometric analysis; type: functional
# Outline: (§2)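 Effector cells are freshly Ficoll-isolated human PBMCs, 4 × 10^5 per well, pretreated 18 h with compound or 0.1% DMSO. CFSE-labelled K562 or MEC1 targets, 1 × 10^4 per well, are then added at 40:1 effector:target ratio and co-incubated 4 h at 37 °C. Dead targets are CFSE+/Sytox blue+ by flow cytometry. Results are relative to vehicle. Duplicates; three (MEC1) or four (K562) independent experiments. One-way ANOVA with Dunnett.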
# [3] = target: T1, Nucleotide-binding oligomerization domain-containing protein 1 (Homo sapiens) (UniProt Q9Y239); test: Agonist activity at NOD1 in HEK-Blue hNOD2 cells assessed as increase in NFkappaB transactivation-mediated SEAP activity measured after 18 hrs by spectrophotometric method; type: cell-based; conditions: HEK-Blue hNOD1, in the assay text read “HEK-Blue hNOD1 cells” for “HEK-Blue hNOD2 cells”
# T1 sequence (whole entry): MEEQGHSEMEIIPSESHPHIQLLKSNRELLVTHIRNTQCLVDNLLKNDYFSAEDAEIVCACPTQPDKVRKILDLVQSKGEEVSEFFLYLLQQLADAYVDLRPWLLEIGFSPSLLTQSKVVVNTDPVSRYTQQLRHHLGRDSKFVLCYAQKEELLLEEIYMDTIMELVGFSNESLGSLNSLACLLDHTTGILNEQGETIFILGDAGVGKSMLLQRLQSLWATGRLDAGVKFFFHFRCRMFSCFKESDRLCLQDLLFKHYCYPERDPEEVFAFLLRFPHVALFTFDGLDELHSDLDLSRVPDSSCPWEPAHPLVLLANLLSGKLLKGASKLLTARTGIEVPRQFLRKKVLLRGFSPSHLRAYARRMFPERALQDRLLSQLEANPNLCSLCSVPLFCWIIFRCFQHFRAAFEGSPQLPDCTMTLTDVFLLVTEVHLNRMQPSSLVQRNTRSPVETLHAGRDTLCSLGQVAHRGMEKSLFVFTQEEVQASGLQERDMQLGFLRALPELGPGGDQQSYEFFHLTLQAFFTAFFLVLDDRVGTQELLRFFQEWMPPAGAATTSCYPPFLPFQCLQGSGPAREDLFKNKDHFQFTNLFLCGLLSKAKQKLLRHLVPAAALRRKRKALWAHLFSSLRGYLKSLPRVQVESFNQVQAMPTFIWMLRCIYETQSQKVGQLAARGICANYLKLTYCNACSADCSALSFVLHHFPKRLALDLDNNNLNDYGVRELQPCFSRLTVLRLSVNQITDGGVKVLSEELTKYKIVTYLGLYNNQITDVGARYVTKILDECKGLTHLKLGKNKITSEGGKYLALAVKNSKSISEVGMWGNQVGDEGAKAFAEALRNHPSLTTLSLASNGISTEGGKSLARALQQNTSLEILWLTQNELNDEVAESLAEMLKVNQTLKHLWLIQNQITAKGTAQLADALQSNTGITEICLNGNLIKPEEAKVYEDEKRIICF
# Outline: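 Counter-screen in HEK-Blue NOD1 cells (HEK293 stably expressing human NOD1 plus an NF-κB-inducible SEAP reporter), seeded at 2.5 × 10^5 cells/mL in HEK-Blue detection medium. Compounds at 2 μM versus 0.1% DMSO vehicle, 18 h at 37 °C, 5% CO2. SEAP read as absorbance at 630 nm. Duplicates, at least two independent experiments.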
# PBMC [4] = test: Immunostimulatory activity in human PBMC cells assessed as increase in IL-8 production at 2 uM incubated for 18 hrs by flow cytometry analysis; type: functional, cell-based; outline: as §1
# MEC1 [5] = test: Cytotoxicity against human MEC-1 cells cocultured with human PBMC cells assessed as inhibition of cell proliferation at 100 nM incubated with PBMC cells for 18 hrs followed by co-incubation with MEC-1 cells for 4 hrs by SYTOX blue staining based flow cytometric analysis; type: functional; outline: as §2
# MEC1 [6] = test: Cytotoxicity against human MEC-1 cells cocultured with human PBMC cells assessed as inhibition of cell proliferation at 1 uM incubated with PBMC cells for 18 hrs followed by co-incubation with MEC-1 cells for 4 hrs by SYTOX blue staining based flow cytometric analysis; type: functional; outline: as §2
# MEC1 [7] = test: Cytotoxicity against human MEC-1 cells cocultured with human PBMC cells assessed as inhibition of cell proliferation at 10 uM incubated with PBMC cells for 18 hrs followed by co-incubation with MEC-1 cells for 4 hrs by SYTOX blue staining based flow cytometric analysis; type: functional; outline: as §2
# PBMC [8] = test: Immunostimulatory activity in human PBMC cells assessed as increase in LPS-induced TNF-alpha production at 2 uM incubated for 18 hrs by flow cytometry analysis; type: functional, cell-based; outline: as §1
# PBMC [9] = test: Immunostimulatory activity in human PBMC cells assessed as increase in IL-1beta production at 2 uM incubated for 18 hrs by flow cytometry analysis; type: functional, cell-based; outline: as §1
# Mus musculus [10] = test: Immuno-adjuvant activity in NIH/OlaHsd mouse assessed as increase in ovalbumin specific […] associated IgG2a production in sera at 0.15 micromol administered subcutaneously on day 1 and as booster dose on day 21 and 28 with ovalbumin loaded liposomes by ELISA; type: functional, organism-based; conditions: dose 0.15 µmol, time 28.0 day
# Outline: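 Groups of 5 female NIH/OlaHsd mice, 2.0–2.5 months old, immunized with ovalbumin-loaded liposomes (10 μg ovalbumin per dose) containing 0.15 μmol adjuvant per dose. Liposomes were neutral (PC–cholesterol 7:5), anionic (PC–cholesterol–dicetylphosphate 7:5:1) or mannosylated (PC–cholesterol–mannose-PEG-PA 7:5:0.5). Serum ovalbumin-specific IgG, IgG1 and IgG2a measured 1 week after the second booster. Mean ± SEM.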
# Mus musculus [11] = test: Immuno-adjuvant activity in NIH/OlaHsd mouse assessed as increase in ovalbumin specific […] associated IgG2a production in sera at 0.30 micromol administered subcutaneously on day 1 and as booster dose on day 21 with ovalbumin loaded neutral liposomes and measured 1 week post booster dose by ELISA; type: functional, organism-based; conditions: dose 0.3 µmol, time 28.0 day
# Outline: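 Groups of 5 female NIH/OlaHsd mice, 2.0–2.5 months old, immunized with ovalbumin-loaded neutral liposomes (10 μg ovalbumin per dose) containing 0.30 μmol adjuvant per dose, plus one booster dose. Serum ovalbumin-specific IgG, IgG1 and IgG2a measured 1 week after the booster. Mean ± SEM of 5 mice.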
# PBMC [12] = test: Immunostimulatory activity in human PBMC cells assessed as increase in LPS-induced IL-6 production at 2 uM incubated for 18 hrs by flow cytometry analysis; type: functional, cell-based; outline: as §1
compound,measurement,setting,value
CCCCCCCCCCCCCCCCCC(=O)Oc1ccc(/C=C/C(=O)NCC(=O)N[C@H](C(=O)N[C@H](CCC(=O)OCC)C(=O)OCC)C(C)C)cc1OC,Activity,PBMC [1],inactive
same,Activity,PBMC [2],Active
same,Activity,K562,Active
same,Activity,[3],inactive
same,Activity,PBMC [4],inactive
same,Activity,MEC1 [5],inactive
same,Activity,MEC1 [6],inactive
same,Activity,MEC1 [7],Active
same,Activity,PBMC [8],Active
same,Activity,PBMC [9],inactive
same,Activity,Mus musculus [10],Active
same,Activity,Mus musculus [11],Active
same,Activity,PBMC [12],Active
